Experimental data from ChEMBL document CHEMBL1153386, “Allopregnanolone (3alpha-hydroxy-5alpha-pregnan-20-one) derivatives with a polar chain in position 16alpha: synthesis and activity” (J Med Chem, 2009).

Key:
Rattus norvegicus [1] = species on record: Rattus norvegicus; test: Displacement of [35S]TBPS from Wistar rat brain GABAA receptor relative to control
How it was run: (§1)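 Whole-brain membranes from adult male Wistar rats, resuspended in 20 mM KH2PO4/200 mM KCl, pH 7.4. Incubated 60 min at 37 °C with 2 nM [35S]TBPS, 1 µM GABA and steroid at 1 nM–10 µM. Nonspecific binding defined with 200 µM picrotoxinin. Binding expressed as % of DMSO control samples.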

[2] = Displacement of [35S]TBPS from Wistar rat brain GABAA receptor; how it was run: as §1
Rattus norvegicus [3] = species on record: Rattus norvegicus; test: Displacement of [35S]TBPS from Wistar rat brain GABAA receptor at 100 nM relative to control; how it was run: as §1

Row | Compound | Imax (Rattus norvegicus [1]) [%] | IC50 [2] [nM] | inhibition (Rattus norvegicus [3]) [%]
1 | CC(=O)[C@H]1[C@H](CC(=O)O)C[C@H]2[C@@H]3CC[C@H]4C[C@H](O)CC[C@]4(C)[C@H]3CC[C@@]21C | 19 | 40 | 
2 | CC(=O)[C@H]1[C@H](OCCOCCO)C[C@H]2[C@@H]3CC[C@H]4C[C@H](O)CC[C@]4(C)[C@H]3CC[C@@]21C |  |  | < 15
3 | CC(=O)[C@H]1[C@H](C(CO)CO)C[C@H]2[C@@H]3CC[C@H]4C[C@H](O)CC[C@]4(C)[C@H]3CC[C@@]21C |  |  | < 15
4 | CC(=O)[C@H]1CC[C@H]2[C@@H]3CC[C@H]4C[C@H](O)CC[C@]4(C)[C@H]3CC[C@]12C [BREXANOLONE] | 79 | 80 | 
5 | CC(=O)[C@H]1[C@H](C(COC(N)=O)COC(N)=O)C[C@H]2[C@@H]3CC[C@H]4C[C@H](O)CC[C@]4(C)[C@H]3CC[C@@]21C | 26 | 86 | 
6 | CC(=O)[C@H]1[C@H](OCC(O)CO)C[C@H]2[C@@H]3CC[C@H]4C[C@H](O)CC[C@]4(C)[C@H]3CC[C@@]21C (stereo partly drawn) |  |  | < 15
7 | NC(=O)OCC(COC(N)=O)c1ccccc1 [FELBAMATE] | 18 | 95 | 
8 | CC(=O)[C@H]1[C@H](CCOC(N)=O)C[C@H]2[C@@H]3CC[C@H]4C[C@H](OC(N)=O)CC[C@]4(C)[C@H]3CC[C@@]21C | 59 | 300 | 
9 | CC(=O)[C@H]1[C@H](CCOC(N)=O)C[C@H]2[C@@H]3CC[C@H]4C[C@H](O)CC[C@]4(C)[C@H]3CC[C@@]21C | 61 | 750 | 
10 | CC(=O)[C@H]1[C@H](OCCO)C[C@H]2[C@@H]3CC[C@H]4C[C@H](O)CC[C@]4(C)[C@H]3CC[C@@]21C |  |  | < 15
11 | CC(=O)[C@H]1[C@H](CC(N)=O)C[C@H]2[C@@H]3CC[C@H]4C[C@H](O)CC[C@]4(C)[C@H]3CC[C@@]21C |  |  | < 15
12 | CC(=O)[C@H]1[C@H](CC#N)C[C@H]2[C@@H]3CC[C@H]4C[C@H](O)CC[C@]4(C)[C@H]3CC[C@@]21C |  |  | < 15
